# Screening results: PubChem BioAssay, several laboratories
# PTK2B oligo ant = Pyk2 (human) oligomerization antagonism. Q14289. Q293 cells, Pyk2 FERM NanoBiT luminescence; active compounds read low. z-score (the deposit names both 25 µM and 10 µM). 99,000 tested, 0.83% active;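 active = Z-score of -3 or lower, scaled per plate to the spread of control and sample wells; inactive = z-score above -3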;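 also: negative z-score means lost luminescence so less FERM oligomerization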
# Target sequence (Q14289 whole entry, looked up): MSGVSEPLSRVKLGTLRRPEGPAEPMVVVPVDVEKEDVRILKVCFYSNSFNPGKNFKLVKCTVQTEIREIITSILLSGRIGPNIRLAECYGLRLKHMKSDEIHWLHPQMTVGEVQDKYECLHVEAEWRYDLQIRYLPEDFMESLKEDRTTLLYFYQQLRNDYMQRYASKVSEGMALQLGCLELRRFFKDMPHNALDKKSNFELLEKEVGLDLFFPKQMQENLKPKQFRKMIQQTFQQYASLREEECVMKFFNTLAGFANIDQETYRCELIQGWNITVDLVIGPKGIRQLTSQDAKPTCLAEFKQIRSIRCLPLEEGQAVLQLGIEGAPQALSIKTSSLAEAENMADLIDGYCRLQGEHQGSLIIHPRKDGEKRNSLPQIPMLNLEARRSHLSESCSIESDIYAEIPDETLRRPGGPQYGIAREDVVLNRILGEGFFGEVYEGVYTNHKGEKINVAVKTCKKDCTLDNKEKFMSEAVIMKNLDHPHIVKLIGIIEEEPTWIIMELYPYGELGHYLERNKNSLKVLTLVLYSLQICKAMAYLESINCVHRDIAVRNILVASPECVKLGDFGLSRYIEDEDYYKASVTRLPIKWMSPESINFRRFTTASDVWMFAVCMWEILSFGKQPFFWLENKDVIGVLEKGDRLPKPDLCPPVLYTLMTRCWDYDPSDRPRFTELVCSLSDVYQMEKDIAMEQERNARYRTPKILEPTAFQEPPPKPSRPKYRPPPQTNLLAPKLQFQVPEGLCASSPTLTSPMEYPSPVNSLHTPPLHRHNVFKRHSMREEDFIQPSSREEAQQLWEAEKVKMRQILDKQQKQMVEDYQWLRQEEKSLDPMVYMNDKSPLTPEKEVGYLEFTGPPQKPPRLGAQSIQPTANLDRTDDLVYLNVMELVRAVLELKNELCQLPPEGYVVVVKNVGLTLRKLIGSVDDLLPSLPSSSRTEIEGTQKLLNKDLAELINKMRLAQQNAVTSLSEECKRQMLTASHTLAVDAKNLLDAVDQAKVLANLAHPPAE
# Ecoli WT expand = blocks growth of wild type E. coli BW25113 | 98,000 tested, 0.15% active | OD600 absorbance | growth inhibition, % at 100 µM | AID 710;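 active = growth inhibition above about 50% at one test dose, limit read from the data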;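 also: growth measured after 20 h incubation at 37 °C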
# Ecoli tolC = E. coli tolC mutant growth inhibition. E. coli BW25113 tolC mutant growth, OD615. growth inhibition, % at 10 µM (by protocol). 65,000 tested, 2.2% active;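 active = growth inhibition at or above a cutoff equal to the mean over every tested compound plus 3 SD, cut at about 60% in these data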;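 also: growth measured after 20 h incubation at 37 °C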
#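 test system = E. coli BW25113 ΔtolC::kan bacteria | medium = LB with kanamycin 50 µg/mL | signal = OD at 615 nm | schedule = 37 °C, 20 h exposure | evaluation = % inhibition of E. coli growth | compound dosing = one dose of 10 µM final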
# PostGolgi yeast = growth inhibition of a yeast mutant, post-Golgi transport screen | post-Golgi transport phenotypic cell assay | inhibition, % at 10 µM | 98,000 tested, 0.9% active;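 also: yeast cells grown in 1536-well plates; yeast grown about 18 h at 30C before absorbance read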
# Cav3 T inh = inhibitors of human Cav3.2 T-type calcium channel. O95180. Cav3.2-expressing cells, Fluo-4 calcium fluorescence FDSS; active compounds read low. B-score at 10 µM. 100,000 tested, 4% active. AID 449739;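 active = single-dose well whose peak fluorescence ratio is a statistical outlier from its plate by either plate-standardised score or position-corrected B-score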
# PostGolgi ctrl = growth of the yeast control strain, post-Golgi counter-screen; 98,000 tested, 5% active; AID 738; inhibition, % at 10 µM; efflux-deficient yeast background strain, growth absorbance A615, 16 h
# Active calls of the source: *; · = no result shown. The list is not random: actives were taken first. Their share in the collection is about 8.7%. Rule as the data show it, unless noted: active = inhibition above about 30%; inactive = the rest.
SMILES,PTK2B oligo ant,Ecoli WT expand,Ecoli tolC,PostGolgi yeast,Cav3 T inh,PostGolgi ctrl
COC(=O)c1c(C)[nH]c(C(=O)CSc2ccc(Cl)cc2)c1C,1.1,-10,·,0,-0.15,-9
S=c1[nH]nc(C23CC4CC(CC(C4)C2)C3)n1Cc1ccco1,-0.39,1,34,2,-2.2,45*
CCN(CC)c1ccc(NC(=O)C2CCCN(S(=O)(=O)c3cccnc3)C2)c(C)c1 (configuration not stated),·,-1,-1,1,-0.82,15
O=C(Nc1ccccc1)c1ccc(S(=O)(=O)N2CCCCC2)cc1,·,-11,0,-4,-0.027,5
COC(=O)C1CSC(C(=O)OC)N1C(=O)Nc1ccc(Cl)cc1 (configuration not stated),-0.74,2,·,1,0.074,-1
Nc1ccc(-c2n[nH]c(=O)c3ccccc23)cc1N,-0.24,7,-6,8,0.44,12
Cc1ccc(C)n1-n1c(C)nc2scc(-c3ccccc3)c2c1=O,-0.96,-7,·,-1,-6.9*,5
CCS(=O)(=O)c1nc2ccccc2n1Cc1ccccc1Cl,·,2,11,1,-3.2,10
CNC(=O)Nc1cccc(C(F)(F)F)c1,-0.12,9,-7,10,-1.1,15
CC1(CC(=O)O)SC(=O)NC1=O (configuration not stated),0.09,-5,-7,-4,·,-5
CCOC(=O)C1CCN(C(=O)C2CCN(S(=O)(=O)c3cc(Cl)ccc3Cl)CC2)CC1,0.63,6,22,2,0.76,-9
CN(C)S(=O)(=O)N(CC(=O)Nc1ccc2ccccc2c1)c1ccccc1,-0.19,·,·,·,-9.5*,·
O=C(NNC(=O)c1cc(OCC(F)(F)F)ccc1OCC(F)(F)F)c1cccc(C(F)(F)F)c1,0.73,-2,·,-1,-9*,-6
S=C(NCc1ccco1)Nc1cccc(Cl)c1,0.2,26,·,0,-0.17,-3
CN1CC(c2ccc(Cl)c(Cl)c2)[C@@]2(COc3ccccc3C2=O)[C@@]12C(=O)Nc1ccccc12 (some centres not stated),-3.4*,-1,·,5,0.46,22
COc1ccccc1-c1cc(-c2cc(Cl)ccc2O)n[nH]1,0.76,-1,14,-2,·,6
COc1cc(C(=O)N[C@H](C(=O)NC2CCCCCC2)C(C)C)cc(OC)c1OC,0.61,4,·,-10,0.79,-5
Cc1nc(SCc2nc3ccccc3[nH]2)c2oc3ccccc3c2n1,-1.6,-14,42,4,-1.9,38*
O=C(CN1CCN(c2cccc(C(F)(F)F)c2)CC1)Nc1cccc(C(F)(F)F)c1,1,-3,·,-2,-5.5*,35*
CCn1cc(C(=O)NCc2ccccc2)c(=O)c2cc(F)c(N3CCN(C(=O)c4ccco4)CC3)cc21,-2.1,45,·,-1,2.2,30
CC(=O)NC1(C(F)(F)F)C(=O)NC(C)=C1C#N (configuration not stated),-0.15,0,-6,5,0.34,5
O=C(CN1CCC(O)CC1)N1c2ccccc2C=Cc2ccccc21,0.41,-1,17,0,-0.35,12
Cc1ccc(-c2nc(CS(=O)CC(=O)NCCC(C)C)c(C)o2)cc1 (configuration not stated),·,-7,2,7,-1.3,-4
COCCN1CCN(C(=O)c2ccc3c(c2)S(=O)(=O)c2ccccc2C3=O)CC1,·,·,·,·,0.93,·
COc1ccc(CCNC(=O)c2c(O)c3c([nH]c2=O)CCCC3)cc1,3.9,-13,-1,3,0.84,0
SMILES,PTK2B oligo ant,Ecoli WT expand,Ecoli tolC,PostGolgi yeast,Cav3 T inh,PostGolgi ctrl
COCCCNc1oc(COc2ccc(Cl)cc2Cl)nc1C#N,-1.3,11,50,-4,-5.6*,13
Cc1onc(-c2ccccc2Cl)c1C(=O)NCc1nc(-c2ccccc2)no1,-0.54,-8,21,12,-3.5,13
Cc1cccc(N2CCN(CC(=O)Nc3ccccc3[N+](=O)[O-])CC2)c1C,0.67,-11,·,-1,-0.058,32*
Nn1cc(-c2ccccc2)nc1SCC(=O)NCCN1C(=O)CSC1=O,1.1,0,-10,-9,0.52,9
O=C(O)C1=C[C@H](c2ccc3c(c2)OCO3)C[C@H](OCCCCO)O1,·,·,·,·,1.9,·
Cc1ccccc1N=C(NOCc1ccc(Cl)cc1Cl)c1nonc1N,-1.8,-15,·,-5,-2.4,35*
CCc1ccc(C(C)NC(=O)c2ccc(F)cc2)cc1 (configuration not stated),-0.28,-11,·,3,-4.1*,19
O=C(NCCOc1ccccc1)C1CCCN1C(=O)c1cccs1 (configuration not stated),1.9,4,-3,2,0.38,34*
COc1ccc(-c2cc(-c3ccccc3)c(C#N)c(S(C)=O)n2)cc1 (configuration not stated),30,-19,·,-2,-1.4,18
CCOC(=O)c1c(C)n(C)c2ccc(OC(=O)c3ccoc3)cc12,0.54,-10,-4,7,0.38,32*
CS(=O)(=O)N(Cc1ccccc1)c1ccccc1C(=O)O,-0.08,8,-5,-3,0.96,5
CN1C(=O)C2(c3ccccc31)N(C)CC(c1ccccn1)C21SC(=S)N(Cc2ccco2)C1=O (configuration not stated),-0.28,-10,49,2,-4.7*,22
Cc1ccc(C)c(N(C(=O)Cn2nnc(-c3cccs3)n2)C(C(=O)NC2CC2)c2ccc(C)o2)c1 (configuration not stated),-4.3*,-5,-5,-6,0.33,6
CCCCN(CCCC)S(=O)(=O)c1ccc(C(=O)Nc2nnc(CSC)o2)cc1,-1.8,8,99*,-4,-3.1*,-2
O=C(CN(C(=O)c1ccccc1Cl)C1CCCCC1)Nc1ccc(Cl)c([N+](=O)[O-])c1,-1,-1,·,-3,-9.9*,36*
O=S(=O)(Nc1cccc2c1ccc1cccn12)c1cccs1,0.7,3,·,15,-2.7,-3
CCCC(C(=O)NCc1ccco1)N(C(=O)CNS(=O)(=O)c1ccc(Cl)cc1)C1CCCC1 (configuration not stated),1.3,-14,27,-1,-8.4*,1
O=C1OC(c2ccccc2)=C/C1=C/N1CCCCC1,0.15,-2,7,-1,-0.47,31*
O=C(Nc1ncc(Cc2cccc(Cl)c2)s1)c1cccs1,-1.7,-17,·,1,-3.3,47*
O=C(O)c1ccccc1-c1nc2ccccc2c(=O)[nH]1,0.23,4,-13,0,0.049,3
Cc1ccc(-n2nnnc2-c2cnn(-c3cccc(F)c3)c2C(F)(F)F)cc1,-2.7,·,·,·,-4.1,·
COCCn1c(C)cc(C2=NNC(=Nc3ccccc3F)SC2)c1C,0.14,-12,·,2,-4.4*,1
O=C1NC2(CCc3ccccc32)C(=O)N1CCOc1ccc(Cl)cc1 (configuration not stated),0.36,0,·,3,-4.8*,20
